Measured values as given in ChEMBL document CHEMBL1135327, “Comparison of the prevention of aflatoxin b(1)-induced genotoxicity by quercetin and quercetin pentaacetate” (2002).

Tests used:
[1] = organism: Rattus norvegicus; test: Effect of compound on AFB1-induced micronuclei formation in rat bone marrow cells (Activity: Micronucleated cells/1000 cells); assay type: functional
[2] = The compound was evaluated for in Vitro binding of AFB1 to DNA in rat liver microsomes; Pre-incubation time being 20 mins; conditions: Microsome
[3] = organism: Rattus norvegicus; test: Influence (2 uM) on transacetylase catalyzed time dependent activation of NADPH cytochrome C reductase at pre-incubation time being 10 mins; assay type: functional
In short: (§1)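 Rat liver microsomes were preincubated at 37 °C with test compound (in DMSO) in 0.05 M phosphate buffer, pH 7.7. Aliquots were taken at 5, 10, 20 and 30 min into a cuvette with EDTA, cytochrome C and NADPH. NADPH–cytochrome C reductase activity was followed at 550 nm. Values are means of four observations.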

[4] = organism: Rattus norvegicus; test: Influence (2 uM) on transacetylase catalyzed time dependent activation of NADPH cytochrome C reductase at pre-incubation time being 20 mins; assay type: functional; in short: as §1
[5] = organism: Rattus norvegicus; test: Effect of compound on AFB1-induced micronuclei formation in rat bone marrow cells in the presence of AFB1 (Activity: Micronucleated cells/1000 cells); assay type: functional
[6] = organism: Rattus norvegicus; test: Influence (2 uM) on transacetylase catalyzed time dependent activation of NADPH cytochrome C reductase at pre-incubation time being 30 mins; assay type: functional; in short: as §1
[7] = The compound was evaluated for in Vitro binding of AFB1 to DNA in rat liver microsomes; Pre-incubation time being 10 mins; conditions: Microsome
[8] = organism: Rattus norvegicus; test: Influence (2 uM) on transacetylase catalyzed time dependent activation of NADPH cytochrome C reductase at pre-incubation time being 5 mins; assay type: functional; in short: as §1
[9] = The compound was evaluated for in Vitro binding of AFB1 to DNA in rat liver microsomes; Pre-incubation time being 30 mins; conditions: Microsome
[10] = organism: Rattus norvegicus; test: Influence (5 uM) on transacetylase catalyzed time dependent activation of NADPH cytochrome C reductase at pre-incubation time being 20 mins; assay type: functional; in short: as §1
[11] = organism: Rattus norvegicus; test: Influence (5 uM) on transacetylase catalyzed time dependent activation of NADPH cytochrome C reductase at pre-incubation time being 5 mins; assay type: functional; in short: as §1
[12] = organism: Rattus norvegicus; test: Influence (5 uM) on transacetylase catalyzed time dependent activation of NADPH cytochrome C reductase at pre-incubation time being 10 mins; assay type: functional; in short: as §1
[13] = organism: Rattus norvegicus; test: Influence (5 uM) on transacetylase catalyzed time dependent activation of NADPH cytochrome C reductase at pre-incubation time being 30 mins; assay type: functional; in short: as §1

Compound: CC(=O)Oc1ccc2c(C)cc(=O)oc2c1OC(C)=O
- Activity [1]: 2.25
- inhibition [2]: 37.5%
- Activation [3]: 18.9%
- Activation [4]: 39.9%
- Activity [5]: 3.75
- Activation [6]: 57.6%
- inhibition [7]: 19%
- Activation [8]: 10.2%
- inhibition [9]: 56.8%

Compound: CC(=O)Oc1cc(OC(C)=O)c2c(=O)c(OC(C)=O)c(-c3ccc(OC(C)=O)c(OC(C)=O)c3)oc2c1
- Activity [1]: 2.25
- Activation [10]: 25%
- inhibition [2]: 12.8%
- Activity [5]: 4.75
- inhibition [7]: 6.7%
- Activation [11]: 7.1%
- Activation [12]: 13.3%
- Activation [13]: 37%
- inhibition [9]: 18%

Compound: O=c1c(O)c(-c2ccc(O)c(O)c2)oc2cc(O)cc(O)c12 [QUERCETIN]
- Activity [1]: 2
- Activation [10]: 5.4%
- inhibition [2]: 5.2%
- Activity [5]: 6
- inhibition [7]: 5.7%
- Activation [11]: 3.7%
- Activation [12]: 3.3%
- Activation [13]: 5.7%
- inhibition [9]: 6.2%

Compound: Cc1cc(=O)oc2c(O)c(O)ccc12 [4-METHYLDAPHNETIN]
- Activation [10]: 3.1%
- inhibition [2]: 8.2%
- inhibition [7]: 8.5%
- Activation [11]: 2.8%
- Activation [12]: 2.5%
- Activation [13]: 3.5%
- inhibition [9]: 8.9%
